For the experiment, the system named is Plasmodium yoelii. The experiment can be described thus: NOVARTIS: Antimalarial liver stage activity measured as reduction in Plasmodium yoelii schizont area in HepG2-A16-CD81 cells by immuno-fluorescence, and median schizont size at 10uM compound concentration. Format: functional, organism-based. The settings on record: for IC50: Plasmodium yoelii, HepG2-A16-CD81. Put shortly: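 Host and parasite nuclei stained with Hoechst 33342, parasites with αPyHSP70 antibody; 25 images per well by high-content imaging; median parasite (schizont) area measured by automated image analysis, ~50 schizonts per experiment, two or more independent experiments.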

Where only a bound is given, the exact number is not on record here.

A word on the IC50: it is the midpoint of a concentration-inhibition curve. Read a high IC50 as lower potency. On to `COc1cc(C(=O)NCCc2ccccn2)ccc1OC1CCN(CC(c2ccccc2)c2ccccc2)CC1`, for which the IC50 came out at 1280 nM.
The same measure, in the same setting: with `COc1cncc(-c2cncc(-c3ccc(C)cc3)n2)c1` the figure was greater than 10000 nM.
`COc1ccccc1-n1c(C=Cc2cc(Br)ccc2O)nc2ccccc2c1=O` registered an IC50 of 4590 nM.
The same measure, in the same setting: with `O=C(Nc1ccc(-c2nc3ccccc3[nH]2)cc1)c1ccc(-c2ccc(Cl)cc2)o1` the figure was 6650 nM.
Still for that read-out and setting: under `COc1cc(C(=O)Nc2ccc3nc4n(c(=O)c3c2)CCCCC4)cc(OC)c1OC` stands greater than 10000 nM; under `CC(=O)Nc1cccc(-c2cncc(-c3ccc(C(=O)O)cc3)n2)c1`, greater than 10000 nM; under `COc1cccc(CNC(=O)C2CNCC2c2ccc(C(F)(F)F)cc2)c1` (centres undefined), 857 nM.
The same measure, in the same setting: with `Cc1nc2ccc(NC(=O)C3CC3)cc2c(=O)n1Cc1ccc(Cl)cc1` the figure was greater than 10000 nM; with `Oc1c2c(nc3cc(-c4ccc(Br)cc4)nn13)CCCC2`, 499 nM.
`CC(c1nc2ccc(Cl)cc2c(=O)n1C)N1CCN(S(=O)(=O)c2cccc3ccccc23)CC1` (centres undefined): half-maximal inhibition (IC50) was put at 22.3 nM.
On to `CCCCCCN(C(=O)c1ccc(C(C)(C)C)cc1)C(CC)c1nc2ccccc2c(=O)n1-c1ccc(F)cc1` (centres undefined), for which the IC50 was greater than 6910 nM.
Same read-out and setting: under `CCCCC(CC)C(=O)N1CCN(C(CC)c2nc3ccccc3c(=O)n2C)CC1` (centres undefined) stands 231 nM; under `COc1ccccc1CNC(=O)c1nn(-c2ccc(Cl)cc2)c(=O)c2ccccc12`, greater than 10000 nM.
Same read-out and setting: with `CC(C)(C)OC(=O)N1CCC(c2c(C(=O)Nc3cccc(C(F)(F)F)c3)cnn2-c2ccc(F)cc2F)CC1` the figure was 3120 nM; with `COc1cccc(-c2cncc(-c3cncc(OC)c3)n2)c1`, greater than 10000 nM.
Still for that read-out and setting: with `CC(C)CC(N)C(=O)N1CCn2c(nc(-c3ccccc3)c2Nc2ccc3c(c2)OCO3)C1` (centres undefined) the figure was 186 nM; with `O=C1N(Cc2cc3ccccc3s2)CC2CN(Cc3ccsc3)CCN12` (centres undefined), 25.5 nM; with `CCCc1nc2ccc(NC(=O)c3ccccc3F)cc2c(=O)n1Cc1ccc(-c2ccccc2)cc1`, 1730 nM.
In turn, `NCC(=O)N1CCn2c(nc(-c3ccccc3)c2Nc2ccc3c(c2)OCO3)C1` came in with an IC50 of 221 nM.
Consider `CCCN(C(=O)Nc1c(C(C)C)cccc1C(C)C)C(CC)c1nc2ccccc2c(=O)n1-c1cccc(C)c1` (centres undefined), for which half-maximal inhibition (IC50) was put at 6300 nM.
Still for that read-out and setting: with `CC(c1nc2ccccc2c(=O)n1C)N1CCN(C(=O)C(C)(C)C)CC1` (centres undefined) the figure was 492 nM; with `COc1cccc(OC)c1C(=O)Nn1c(-c2cccc(C)c2)nc2ccccc2c1=O`, greater than 10000 nM.
As to `CCCCCCN(C(=O)COc1ccccc1)C(CC)c1nc2ccccc2c(=O)n1-c1cccc(Cl)c1` (centres undefined), the half-maximal inhibitory concentration (IC50) was greater than 10000 nM.
`COc1ccc2cc3[n+](cc2c1OC)CCc1cc2c(cc1-3)OCO2.[Cl-]` [BERBERINE CHLORIDE] gave a Schizont size of 102.08 um and an IC50 of 548 nM.
The like results for `CC1(C)N=C(N)N=C(N)N1c1ccc(Cl)cc1.Cl` [CHLORCYCLOGUANIL HYDROCHLORIDE] were, in that order, 33.09 um and 2.56 nM.
Taken in the same sequence, the figures for `C[C@@H]1C[C@@H]([C@H](O)CC2CC(=O)NC(=O)C2)C(=O)[C@@H](C)C1` [CYCLOHEXIMIDE] were 14.61 um and 78.1 nM.
The like results for `Cc1cc(N)c2ccccc2[n+]1CCCCCCCCCC[n+]1c(C)cc(N)c2ccccc21.[Cl-].[Cl-]` [DEQUALINIUM CHLORIDE] were, in that order, 40.29 um and 566 nM.
For the compound `CC[C@H]1CN2CCc3cc(OC)c(OC)cc3[C@@H]2C[C@@H]1C[C@H]1NCCc2cc(OC)c(OC)cc21` [EMETINE], the Schizont size is reported as 26.51 um and half-maximal inhibition (IC50) was put at 7.49 nM.
The like results for `CCc1nc(N)nc(N)c1-c1ccc(Cl)cc1` [PYRIMETHAMINE] were, in that order, 37.58 um and 2.15 nM.
The like results for `CCN(CC)CCCC(C)Nc1c2ccc(Cl)cc2nc2ccc(OC)cc12` (centres undefined) [QUINACRINE] were, in that order, 26.3 um and 166 nM.
Taken in the same sequence, the figures for `O=C1c2ccccc2-n2c1nc1ccccc1c2=O` [TRYPTANTHRIN] were 89.55 um and 225 nM.
